Experimental data: ChEMBL document CHEMBL1154078, “Synthesis of novel purine nucleosides towards a selective inhibition of human butyrylcholinesterase” (Bioorg Med Chem, 2009)
Active and inactive are the calls of the source. The rule behind the calls is not given here.

What was measured:
[1] = molecular target: T1, Acetylcholinesterase (Bos taurus) (UniProt P23795); assay: Inhibition of AChE in bovine erythrocytes assessed as hydrolysis of acetylthiocholine by Ellman's method
T1 sequence (whole entry): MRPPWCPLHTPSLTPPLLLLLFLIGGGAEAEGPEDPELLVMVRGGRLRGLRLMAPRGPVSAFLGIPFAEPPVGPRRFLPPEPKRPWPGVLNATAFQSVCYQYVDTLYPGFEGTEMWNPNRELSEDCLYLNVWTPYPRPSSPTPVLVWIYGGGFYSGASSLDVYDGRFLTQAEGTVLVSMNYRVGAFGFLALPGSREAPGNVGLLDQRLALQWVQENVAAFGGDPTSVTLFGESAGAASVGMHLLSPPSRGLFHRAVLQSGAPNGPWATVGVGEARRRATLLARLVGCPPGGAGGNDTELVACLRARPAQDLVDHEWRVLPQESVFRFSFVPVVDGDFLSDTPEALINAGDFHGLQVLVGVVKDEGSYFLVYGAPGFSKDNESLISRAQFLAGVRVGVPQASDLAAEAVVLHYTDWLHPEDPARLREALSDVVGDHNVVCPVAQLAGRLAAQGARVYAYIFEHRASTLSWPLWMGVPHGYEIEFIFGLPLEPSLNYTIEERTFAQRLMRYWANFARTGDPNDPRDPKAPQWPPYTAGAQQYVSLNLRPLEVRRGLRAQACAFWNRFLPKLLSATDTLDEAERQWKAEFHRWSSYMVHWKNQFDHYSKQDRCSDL
How it was run: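 Bovine erythrocyte AChE (1.32 U/mL solution) in 0.1 M phosphate buffer pH 8.0 with acetylthiocholine iodide and DTNB. Yellow product read kinetically at 410 nm for 4 min at 30 °C. Rates compared with no-inhibitor V_max; inhibition % = 100 − 100·V/V_max. At least four replicates. One-sided t-test against 0% inhibition.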

[2] = Cytotoxicity against human A549 cells assessed as cell viability at 2000 ug/mL after 24 hrs by MTT assay relative to control; type: cell-based; conditions: read-out: Activity
How it was run: (§1)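 A549 cells seeded, left 24 h to attach, then exposed to compound for 24 h. Hydrogen peroxide served as positive control and pure solvent as negative control. At 48 h of culture, MTT added to a final concentration of 0.5 mg/mL and incubated 3 h. Medium removed, cells washed twice, formazan dissolved in DMSO with shaking for 20 min at room temperature.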

[3] = Cytotoxicity against human A549 cells assessed as cell viability at 200 ug/mL after 24 hrs by MTT assay relative to control; type: cell-based; conditions: read-out: Activity; how it was run: as §1
[4] = Cytotoxicity against human A549 cells assessed as cell viability at 20 ug/mL after 24 hrs by MTT assay relative to control; type: cell-based; conditions: read-out: Activity; how it was run: as §1
[5] = Cytotoxicity against human A549 cells assessed as cell viability at 2 ug/mL after 24 hrs by MTT assay relative to control; type: cell-based; conditions: read-out: Activity; how it was run: as §1
[6] = Cytotoxicity against human A549 cells assessed as cell viability at 0.2 ug/mL after 24 hrs by MTT assay relative to control; type: cell-based; conditions: read-out: Activity; how it was run: as §1
Cholinesterase [7] = molecular target: T2, Cholinesterase (Homo sapiens, UniProt P06276); assay: Inhibition of BChE in human serum assessed as hydrolysis of butyrylthiocholine at 100 ug/mL by Ellman's method; type: cell-free
How it was run: (§2)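 Human serum BChE (0.44 U/mL solution) in 0.1 M phosphate buffer pH 8.0 with S-butyrylthiocholine iodide and DTNB. Absorbance at 410 nm followed kinetically for 4 min at 30 °C, at least four replicates. Inhibition % = 100 − 100·V/V_max, where V_max comes from blanks without inhibitor; one-sided t-test. IC50 obtained by non-linear regression of the dose–response, given as mean ± SEM.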

Cholinesterase [8] = molecular target: T2, Cholinesterase; assay: Inhibition of BChE in human serum assessed as hydrolysis of butyrylthiocholine at 10 ug/mL by Ellman's method; how it was run: as §2
Cholinesterase [9] = molecular target: T2, Cholinesterase; assay: Inhibition of BChE in human serum assessed as hydrolysis of butyrylthiocholine at 1 ug/mL by Ellman's method; type: cell-free; how it was run: as §2
Cholinesterase [10] = molecular target: T2, Cholinesterase; assay: Inhibition of BChE in human serum assessed as hydrolysis of butyrylthiocholine at 0.1 ug/mL by Ellman's method; how it was run: as §2
[11] = Cytotoxicity against human A549 cells assessed as cell viability at 100 ug/mL after 24 hrs by MTT assay relative to control; type: cell-based; conditions: read-out: Activity
How it was run: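 A549 cells seeded, allowed to attach 24 h, then exposed to compound for 24 h; hydrogen peroxide positive control, solvent negative control. MTT added at 48 h of culture (final 0.5 mg/mL), 3 h incubation, cells washed twice, formazan dissolved in DMSO with 20 min shaking at room temperature; viable, metabolically active cells quantified.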

Cholinesterase [12] = molecular target: T2, Cholinesterase; assay: Inhibition of BChE in human serum assessed as hydrolysis of butyrylthiocholine by Ellman's method; type: cell-free
How it was run: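 Human serum BChE (0.44 U/mL solution) in 0.1 M phosphate buffer pH 8.0 with S-butyrylthiocholine iodide and DTNB. Absorbance at 410 nm followed kinetically for 4 min at 30 °C, at least four replicates. IC50 obtained by non-linear regression of the dose–response, given as mean ± SEM.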

Cholinesterase [13] = molecular target: T2, Cholinesterase; assay: Inhibition of BChE in human serum assessed as hydrolysis of butyrylthiocholine at 0.01 ug/mL by Ellman's method; type: cell-free; how it was run: as §2

T2 sequence (P06276 whole entry): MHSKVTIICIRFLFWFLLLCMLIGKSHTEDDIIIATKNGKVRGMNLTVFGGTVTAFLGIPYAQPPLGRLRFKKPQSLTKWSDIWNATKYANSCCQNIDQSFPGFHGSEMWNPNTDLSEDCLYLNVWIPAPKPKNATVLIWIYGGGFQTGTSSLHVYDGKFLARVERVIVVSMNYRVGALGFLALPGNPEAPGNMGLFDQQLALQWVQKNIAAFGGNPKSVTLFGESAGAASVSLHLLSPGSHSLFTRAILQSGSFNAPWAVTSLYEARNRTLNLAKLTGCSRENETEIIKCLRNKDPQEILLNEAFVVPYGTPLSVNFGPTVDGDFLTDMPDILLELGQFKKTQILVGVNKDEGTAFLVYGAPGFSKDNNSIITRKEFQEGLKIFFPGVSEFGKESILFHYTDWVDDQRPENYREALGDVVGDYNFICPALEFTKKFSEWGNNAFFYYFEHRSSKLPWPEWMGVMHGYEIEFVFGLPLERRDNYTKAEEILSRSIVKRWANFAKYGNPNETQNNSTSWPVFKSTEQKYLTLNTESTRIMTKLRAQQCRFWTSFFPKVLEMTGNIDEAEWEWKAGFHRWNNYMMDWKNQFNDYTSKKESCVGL

| Compound | inhibition [1] | viability at 24 h, 2000 ug/mL [2] | viability at 24 h, 200 ug/mL [3] | viability at 24 h, 20 ug/mL [4] | viability at 24 h, 2 ug/mL [5] | viability at 24 h, 0.2 ug/mL [6] | inhibition (Cholinesterase [7]) | inhibition (Cholinesterase [8]) | inhibition (Cholinesterase [9]) | inhibition (Cholinesterase [10]) | viability at 24 h, 100 ug/mL [11] | IC50 (Cholinesterase [12]) | inhibition (Cholinesterase [13]) |
| --- | --- | --- | --- | --- | --- | --- | --- | --- | --- | --- | --- | --- | --- |
| COC(=O)[C@@H](N=[N+]=[N-])[C@@H]1O[C@@H](n2cnc3nc(NC(C)=O)nc(Cl)c32)[C@@H]2OC[C@H](OCc3ccccc3)[C@]2(OCc2ccccc2)[C@@H]1OCc1ccccc1 | inactive | 15.1% | 19.5% | 40.8% | 77.7% | 103% | – | – | – | – | – | – | – |
| CO[C@H]1O[C@H](CO)[C@@H](O)[C@@]2(O)[C@@H](O)CO[C@@H]12 | inactive | – | – | – | – | – | < 5% | – | – | – | – | – | – |
| CCN(C)C(=O)Oc1cccc([C@H](C)N(C)C)c1 [RIVASTIGMINE] | inactive | – | – | – | – | – | 100% | 100% | 100% | 76% | 89% | – | – |
| CC(=O)Nc1nc(Cl)c2c(ncn2[C@@H]2O[C@H](COC(C)=O)[C@@H](OCc3ccccc3)[C@@]3(OCc4ccccc4)[C@@H](OCc4ccccc4)CO[C@@H]23)n1 | inactive | – | – | – | – | – | 84% | 85% | 70% | 20% | – | 0.76 µM | – |
| CO[C@H]1O[C@H](COC(=O)c2ccccc2)[C@@H](OC(=O)c2ccccc2)[C@@]2(OC(=O)c3ccccc3)[C@@H](OC(=O)c3ccccc3)CO[C@@H]12 | inactive | – | – | – | – | – | 7% | – | – | – | – | – | – |
| CO[C@H]1O[C@@H]([C@@H](N=[N+]=[N-])C(=O)OCc2ccccc2)[C@@H](OCc2ccccc2)[C@@]2(OCc3ccccc3)[C@@H](OCc3ccccc3)CO[C@@H]12 | inactive | 16% | 64.2% | 63.6% | 76.2% | 90.5% | 98% | 73% | 14% | – | – | 13.4 µM | – |
| CC(=O)Nc1nc(Cl)c2c(ncn2[C@@H]2O[C@@H]([C@H](N=[N+]=[N-])C(=O)OCc3ccccc3)[C@@H](OCc3ccccc3)[C@@]3(OCc4ccccc4)[C@@H](OCc4ccccc4)CO[C@@H]23)n1 | inactive | 7.32% | 51.3% | 46.9% | 82.2% | 88.5% | 81% | 34% | 9% | – | – | 22 µM | – |
| COC(=O)[C@H](N=[N+]=[N-])[C@@H]1O[C@@H](n2cnc3nc(NC(C)=O)nc(Cl)c32)[C@@H]2OC[C@H](OCc3ccccc3)[C@]2(OCc2ccccc2)[C@@H]1OCc1ccccc1 | inactive | 21.3% | 52.3% | 69.3% | 99.9% | 103% | – | – | – | – | – | – | – |
| CO[C@H]1O[C@H](COC(C)=O)[C@@H](OC(C)=O)[C@@]2(OC(C)=O)[C@@H](OC(C)=O)CO[C@@H]12 | inactive | – | – | – | – | – | < 5% | – | – | – | – | – | – |
| CO[C@H]1O[C@@H]([C@H](O)C(=O)OCc2ccccc2)[C@@H](OCc2ccccc2)[C@@]2(OCc3ccccc3)[C@@H](OCc3ccccc3)CO[C@@H]12 | inactive | – | – | – | – | – | 55% | 8% | – | – | – | 133 µM | – |
| CO[C@H]1O[C@H](CO)[C@@H](OCc2ccccc2)[C@@]2(OCc3ccccc3)[C@@H](OCc3ccccc3)CO[C@@H]12 | inactive | – | – | – | – | – | 60% | < 5% | – | – | – | 148 µM | – |
| C=C[C@H](O)[C@@H]1O[C@H](OC)[C@@H]2OC[C@H](OCc3ccccc3)[C@]2(OCc2ccccc2)[C@@H]1OCc1ccccc1 | inactive | – | – | – | – | – | 76% | 54% | 4% | – | – | 31 µM | – |
| C=C[C@@H](O)[C@@H]1O[C@H](OC)[C@@H]2OC[C@H](OCc3ccccc3)[C@]2(OCc2ccccc2)[C@@H]1OCc1ccccc1 | inactive | – | – | – | – | – | 73% | 23% | – | – | – | 50 µM | – |
| CO[C@H]1O[C@@H]([C@@H](O)C(=O)OCc2ccccc2)[C@@H](OCc2ccccc2)[C@@]2(OCc3ccccc3)[C@@H](OCc3ccccc3)CO[C@@H]12 | inactive | 36% | 63.6% | 67.2% | 81.6% | 91.9% | 95% | 56% | 7% | – | – | 16.1 µM | – |
| CC(=O)Nc1nc(Cl)c2ncn([C@@H]3O[C@H](COC(C)=O)[C@@H](OCc4ccccc4)[C@@]4(OCc5ccccc5)[C@@H](OCc5ccccc5)CO[C@@H]34)c2n1 | inactive | – | – | – | – | – | 48% | 11% | – | – | – | – | – |
| CO[C@H]1O[C@@H]([C@H](N=[N+]=[N-])C(=O)OCc2ccccc2)[C@@H](OCc2ccccc2)[C@@]2(OCc3ccccc3)[C@@H](OCc3ccccc3)CO[C@@H]12 | inactive | 25% | 47.9% | 73.9% | 71.2% | 90.2% | 91% | 64% | 36% | 15% | – | 4.2 µM | – |
| CC(=O)Nc1nc(Cl)c2c(ncn2[C@@H]2O[C@@H]([C@@H](N=[N+]=[N-])C(=O)OCc3ccccc3)[C@@H](OCc3ccccc3)[C@@]3(OCc4ccccc4)[C@@H](OCc4ccccc4)CO[C@@H]23)n1 | inactive | – | – | – | – | – | 91% | 79% | 77% | 63% | – | 0.14 µM | 10% |
